Source: PubChem (Johns Hopkins Ion Channel Center)
In the library only some 3.5% were active in any assay of this set; here they are far more common.
MrgX1 ag = agonists of human MrgX1 receptor | MrgX1-HEK293 cells, Fluo-4 calcium fluorescence, agonist mode; stronger effect = higher value | B-score at 10 µM | AID 588627 | Q96LB2 | 310,000 compounds, 0.44% hits;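 active means calcium response B-score plate-corrected fluorescence ratio at least 3 library SD, with starting fluorescence B-score inside 5 SD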
Target sequence (Q96LB2 whole entry, looked up): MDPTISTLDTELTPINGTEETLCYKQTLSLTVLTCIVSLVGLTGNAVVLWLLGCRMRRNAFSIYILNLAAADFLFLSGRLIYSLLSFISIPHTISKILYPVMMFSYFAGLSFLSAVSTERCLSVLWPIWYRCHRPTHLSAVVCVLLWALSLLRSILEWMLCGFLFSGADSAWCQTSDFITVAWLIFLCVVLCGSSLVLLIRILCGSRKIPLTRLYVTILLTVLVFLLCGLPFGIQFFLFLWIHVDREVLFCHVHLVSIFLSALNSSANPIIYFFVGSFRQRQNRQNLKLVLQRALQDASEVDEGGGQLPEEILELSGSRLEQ
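Material: HEK293 cells stably expressing human MrgX1 receptor | Quantity: 15,000 cells per well | Times: Cells plated overnight, dye loaded 0.5 h 37 °C, 0.5 h room temperature | Measured by: Kinetic Fluo-4 NW fluorescence of intracellular calcium | Control set: Positive and negative controls per plate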
RGS4 block = human RGS4 inhibition | P49798 | HEK293 M3R/RGS4 inducible, Fluo-4 calcium flux; stronger effect = higher value; triggered by carbachol at its EC20 | B-score at 10 µM | 310,000 compounds, 0.45% hits | AID 463165;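 active means B-score, a plate-corrected calcium signal, over three deviations above library mean, with baseline fluorescence within five deviations of library mean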;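 further: RGS4 expression induced by doxycycline in cells with stable M3 receptor; B-score is computed from the integrated fluorescence ratio over baseline after carbachol; higher B-score means a larger calcium signal and so more RGS4 inhibition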
Target sequence (P49798 whole entry, looked up): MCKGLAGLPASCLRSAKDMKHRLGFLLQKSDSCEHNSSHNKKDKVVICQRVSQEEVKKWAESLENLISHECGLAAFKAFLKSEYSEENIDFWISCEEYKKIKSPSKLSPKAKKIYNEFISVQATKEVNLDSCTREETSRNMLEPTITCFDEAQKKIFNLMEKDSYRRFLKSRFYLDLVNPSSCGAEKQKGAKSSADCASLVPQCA
MrgX1 antag = blocks BAM8-22 activation of human MrgX1 receptor | MRGX1-HEK293 calcium flux, Fluo-4, BAM8-22 antagonism; stronger effect = lower value | Q96LB2 | B-score at 10 µM | 310,000 compounds, 1.3% hits;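 active means calcium-response B-score plate-corrected more than 3 library SD below zero, starting fluorescence within 5 deviations, no agonist response on first addition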;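 further: peak minus trough fluorescence over baseline after final BAM8-22 challenge near maximal dose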
RGS4 act = potentiators or activators of RGS4 | HEK293 M3R/inducible RGS4, carbachol calcium flux Fluo4; stronger effect = lower value | B-score at 10 µM | 310,000 compounds, 0.92% hits;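 active means B-score of the integrated calcium signal more than 4 SD below the library mean, with starting fluorescence not abnormally high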;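 further: negative B-score means reduced calcium response which marks RGS4 activation or potentiation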
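Also added: carbachol at ECmax as muscarinic agonist stimulus; Assay system: HEK293 cells with stable M3R and inducible RGS4; Timing: overnight RGS4 induction, 30 min dye load 37 °C, 20 min compound RT; Measured by: Fluo4-AM (2 µM) calcium-flux fluorescence, kinetic read.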
MrgX1 allo act = human MrgX1 positive allosteric modulation, primary screen. 310,000 compounds, 0.63% hits. MrgX1-HEK293, Fluo-4 calcium flux, FDSS; stronger effect = higher value. B-score at 10 µM;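 active means plate-corrected calcium response at least 3 library SD above typical, normal starting fluorescence, not activating the receptor alone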;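 further: compound read alongside a low EC10 to EC30 dose of BAM8-22 agonist; peak minus trough fluorescence over baseline measured at the second addition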
MrgX1 ant reconf = human MrgX1 receptor antagonism, re-confirmation screen; shares compounds with MrgX1 antag; MrgX1-HEK293, BAM8-22 calcium flux, Fluo-4; stronger effect = lower value; remaining BAM8-22 calcium response % of control (stronger effect = lower value), % at 10 µM; 2,300 compounds, 19% hits; AID 602420;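 active means remaining agonist calcium response no higher than 100% minus 3 SD of agonist-only control wells, with starting fluorescence near control levels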;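 further: agonist BAM8-22 given at a near maximal EC90 to ECmax level; peak minus minimum fluorescence divided by baseline after agonist addition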
HEK293 Ca flux = counter-screen for MrgX1 antagonists: effect in parental HEK293 cells. Fluo-4 calcium fluorescence, FDSS. 4,000 compounds, 2% hits. fluorescence ratio F(max-min)/F0 at 10 µM. shares compounds with MrgX1 antag;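 active means duplicate-averaged calcium fluorescence ratio at least three times the standard deviation of buffer wells, a nonspecific response in parental cells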
HEK293 Ca counter = MrgX1 allosteric activator counter-screen hit in parental HEK293 cells; shares compounds with MrgX1 antag; parental HEK293 calcium flux, Fluo-4 fluorescence ratio; stronger effect = higher value; fluorescence ratio F(max-min)/F0 at 10 µM; 4,000 compounds, 0.4% hits; AID 624114;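 active means calcium fluorescence ratio, averaged over duplicates, at least 3 SD of the buffer-well ratio, meaning a nonspecific response in receptor-free cells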;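 further: untransfected parental HEK293 lacking MrgX1 used as counterscreen for MrgX1 allosteric activators; fluorescence change taken during the second addition on a kinetic imager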
HEK293 Ca cntr2 = activity in parental HEK293 cells lacking MrgX1 receptor. shares compounds with MrgX1 antag. 4,000 compounds, 8.7% hits. fluorescence ratio F(max-min)/F0 at 10 µM. Fluo-4 calcium fluorescence (FDSS); stronger effect = higher value. AID 624115;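 active means calcium fluorescence ratio at least three times the spread of buffer wells, meaning a non-specific response in parental cells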
Active calls of the source: *; i = inactive; x = no result given; ! = a repeat was not active.

SMILES | MrgX1 ag | RGS4 block | MrgX1 antag | RGS4 act | MrgX1 allo act | MrgX1 ant reconf | HEK293 Ca flux | HEK293 Ca counter | HEK293 Ca cntr2
COc1ccc(-c2cc(C(=O)N3CCN(C(c4ccccc4)c4ccccc4)CC3)no2)cc1OC | i | i | -5.3* | i | i | i | i | i | i
COc1ccccc1NC(=S)NCCc1c[nH]c2ccccc12 | i | i | -5.6* | i | i | i | i | i | i
O=S1(=O)CC(O)C(Nc2ccccc2Cl)C1 (centres undefined) | i | i | -7.9* | i | i | i | i | i | i
Cc1ccc(Nc2cc(C)nc3ncnn23)c(C)c1 | i | i | i | i | i | x | x | x | x
CC(C)(CNC(=O)c1cc2ccccc2o1)N1CCOCC1 | i | i | -4.5* | i | i | i | i | i | i
Cc1[nH]c(=O)[nH]c(=O)c1S(=O)(=O)N1CCCC(C(=O)N2CCN(c3cccc(C(F)(F)F)c3)CC2)C1 (centres undefined) | i | i | i | i | i | x | x | x | x
CC(=O)Nc1nnc(SCC(=O)Nc2nc(C)cs2)s1 | i | i | i | i | i | x | x | x | x
Cc1cnc(C(=O)OCC(=O)c2csc(N3CCCCC3)n2)cn1 | i | i | -5.7* | i | i | i | i | i | i
NC(=O)c1ccsc1NC(=O)CSc1ccccc1F | i | i | -4.9* | i | i | i | i | i | i
O=C(CSc1ccc2nnc(CCNC(=O)c3ccccc3)n2n1)NCc1ccc(F)cc1 | i | i | i | i | i | x | x | x | x
CCOc1ccc(N2C(=O)CC(Sc3n[nH]c(-c4ccccc4)n3)C2=O)cc1 (centres undefined) | i | i | -5* | i | i | i | i | i | i
COc1ccc(-c2noc(CSc3nc(N)c(-c4ccccc4)c(=O)[nH]3)n2)cc1 | i | i | -7.1* | i | i | 75%* | i | i | i
COc1ccccc1NC(=O)c1ccc2nc(C)c(C)nc2c1 | i | i | -8.1* | i | i | i | i | i | i
CCOC(=O)Cc1csc(NC(=O)c2cccc(Cl)c2)n1 | i | i | i | i | i | x | x | x | x
Oc1c(C=Nc2cccnc2)sc2ccccc12 | i | i | -4.9* | i | i | i | i | i | i
Cc1ccc(Cl)cc1NC(=O)c1cccc(OC(F)F)c1 | i | i | -4.7* | i | i | i | i | i | i
Cc1cccc2cc(CN(CC3CCCO3)C(=O)c3ccco3)c(=O)[nH]c12 (centres undefined) | i | i | -8.3* | i | i | i | i | i | i
Cc1cc(C)c(C#N)c(SCC(=O)Nc2ccc3c(c2)OCO3)n1 | i | i | -6.9* | i | i | i | i | i | i
CCSc1nnc(-c2ccncc2)n1Cc1ccccc1 | i | i | -6.5* | i | i | i | i | i | i
CC1(c2ccc(OC(F)F)cc2)NC(=O)N(CC(=O)Nc2ccc3c(c2)OCO3)C1=O (centres undefined) | i | i | -6.3* | i | i | i | i | i | i
Cc1nn(CCO)c2nc(-c3cccs3)cc(C(F)(F)F)c12 | i | i | -9.5* | i | i | i | i | i | i
CCOC(=O)N1CCN(C2CC(=O)N(c3ccc(F)cc3)C2=O)CC1 (centres undefined) | i | i | -5.9* | i | i | i | i | i | i
COc1ccc(CCNC(=S)NCCc2ccc(OC)c(OC)c2)cc1OC | i | i | i | i | i | x | x | x | x
CN1CCN(C2Cc3ccccc3Sc3ccc(Cl)cc32)CC1 (centres undefined) | i | x | i | x | i | x | x | x | x
COc1ccc(S(=O)(=O)N(CC(=O)N2CCN(C)CC2)c2ccc(C)cc2)cc1Br | x | i | x | i | x | x | x | x | x
SMILES | MrgX1 ag | RGS4 block | MrgX1 antag | RGS4 act | MrgX1 allo act | MrgX1 ant reconf | HEK293 Ca flux | HEK293 Ca counter | HEK293 Ca cntr2
O=C(Nc1ccccc1N1CCN(C(=O)c2ccccc2)CC1)c1ccc(Cl)cc1 | i | i | i | i | i | x | x | x | x
CCCCOc1ccccc1C1NC(=O)CCC1[N+](=O)[O-] (centres undefined) | i | i | i | i | i | x | x | x | x
O=C(Cc1ccc2c(c1)OCCO2)c1c(O)cc(O)cc1O | i | i | -5.2* | i | i | 71%* | i | i | i
O=C(COc1cccc2ccccc12)Nc1ccc(Cl)cc1C(=O)O | i | i | -7.5* | i | i | 74%* | i | i | i
Cc1nc2n(n1)C(c1ccccc1)C1=C(CC(c3ccco3)CC1=O)N2 (centres undefined) | i | i | -7.9* | i | i | i | i | i | i
COc1ccc(C(c2c(O)nc(SC)n(C)c2=O)c2c(O)nc(SC)n(C)c2=O)cc1O | i | i | -7.3* | i | i | i | i | i | i
CCCCc1ccc(NC(=S)N2CCN(C(=O)c3ccco3)CC2)cc1 | i | i | i | i | i | x | x | x | x
CC(C)CCn1c(N2CCc3ccccc3C2)nc2c1c(=O)[nH]c(=O)n2C | i | i | -5* | i | i | i | i | i | i
CCOC(CNC(=O)CN1C(=O)COc2ccc(S(=O)(=O)N3CC(C)CC(C)C3)cc21)OCC (centres undefined) | i | i | i | i | i | x | x | x | x
Cc1ccc(S(=O)(=O)N2CCN(C(=O)c3sccc3-c3ccccc3)CC2)cc1 | i | i | -5.4* | i | i | i | i | i | i
CC(C)(CNC(=O)c1ccc(NS(=O)(=O)c2ccc(Br)cc2)cc1)N1CCOCC1 | i | i | -6.5* | i | i | 51%* | i | i | i
O=C(OC1CCCCC1=O)c1ccc(S(=O)(=O)Nc2ccccc2)cc1 (centres undefined) | i | i | -5.4* | i | i | i | i | i | i
Cc1cc(C)cc(NC(=O)CSc2nc3[nH]ncc3c(=O)[nH]2)c1 | i | i | -9.1* | i | i | i | i | i | i
